AHR activator: activates the human aryl hydrocarbon receptor. P35869. AHR-responsive luciferase reporter cells, luminescence. activation, % at 5 µM. hit rate 2.5% among 320,000; in the data active = activation above about 47%
SR-BI uptake up: activators of SR-BI mediated HDL lipid uptake | hit rate 0.096% among 320,000 | activation, % at 12.5 µM | AID 504775 | CHO ldlA[mSR-BI] cells, DiI-HDL uptake fluorescence, 3 h; 100 = double the neutral-control signal;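 active = mean replicate activation of at least 60% and every replicate at or above 60%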
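material = CHO ldlA[mSR-BI] cells | medium = Ham's F12 with 0.5% BSA, HEPES 25 mM, pH 7.4 | reagent = fluorescent DiI-HDL, 10 µg/mL final | compound dosing = single-point compound dose | incubation = 3 h, 37 °C | measured by = bottom-read fluorescence, 550/595 nm | measure = HDL uptake via cellular fluorescence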
HIF act: HIF pathway transcriptional activation; U2OS HRE-luciferase reporter, luminescence; normalized: DMSO 0%, desferrioxamine 100%; activation, % at 7.5 µM (by protocol); hit rate 0.32% among 300,000;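 active = mean activation of at least 10% of the iron chelator positive control signal, with at least half of replicates also reaching 10%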
FXN GAA850 act: activators of GAA850 frataxin (FXN) promoter; HEK293 lucGAA850 FXN promoter luciferase reporter, 24 h; percent of 10 µM SAHA response; activation, % at 6 µM; hit rate 0.56% among 360,000; AID 540364;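 active = activation above the average of all compounds screened plus 3 SD, cutoff fixed separately per campaign, cut at about 7.5% in these data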
SR-BI HDL uptake: inhibitors of mouse SR-BI mediated HDL lipid uptake; ldlA[mSR-BI] CHO cells, DiI-HDL uptake fluorescence, 3 h; inhibition, % at 12.5 µM; hit rate 0.96% among 320,000; AID 488896;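 active = mean replicate inhibition of at least 70% and a set share of replicates each scoring 70 or more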
Target sequence (Q61009 whole entry, looked up): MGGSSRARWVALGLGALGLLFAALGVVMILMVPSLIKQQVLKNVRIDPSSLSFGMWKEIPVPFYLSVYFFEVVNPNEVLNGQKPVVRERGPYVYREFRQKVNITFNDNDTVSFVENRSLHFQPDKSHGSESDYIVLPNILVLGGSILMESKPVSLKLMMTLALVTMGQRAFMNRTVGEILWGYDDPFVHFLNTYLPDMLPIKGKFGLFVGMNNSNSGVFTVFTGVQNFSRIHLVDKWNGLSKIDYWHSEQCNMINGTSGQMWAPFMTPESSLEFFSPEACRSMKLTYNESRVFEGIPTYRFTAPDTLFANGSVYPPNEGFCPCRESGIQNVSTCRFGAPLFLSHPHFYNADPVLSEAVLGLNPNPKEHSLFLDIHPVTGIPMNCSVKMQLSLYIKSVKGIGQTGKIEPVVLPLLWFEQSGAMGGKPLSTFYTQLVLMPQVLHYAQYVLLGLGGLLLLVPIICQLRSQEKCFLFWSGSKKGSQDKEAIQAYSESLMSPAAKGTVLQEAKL
ABCB6 inh 2: inhibitors of human ABC transporter ABCB6; Q9NP58; K562-ABCB6 porphyrin accumulation, flow cytometry, 1 h; active compounds read low; fluorescence ratio to DMSO, % at 10 µM; hit rate 0.19% among 360,000;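 active = fluorescence ratio to DMSO below 75%, the collection mean minus 3 SD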;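 also: signal is porphyrin accumulated inside mitochondria; lower ratio means ABCB6 inhibition with less porphyrin fluorescence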
AHR act cf: human AHR activation, confirmation; hit rate 87% among 2,300; activation, % at 9 µM; human cells, AHR-responsive luciferase reporter, luminescence; AID 2845; shares compounds with AHR activator; in the data active = activation above about 49%;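 also: HepG2 hepatoma cells carrying a DRE-driven firefly luciferase reporter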
PXR counter: activates human PXR in AHR activator counter-screen | shares compounds with AHR activator | cell-based PXR reporter, luciferase luminescence | activation, % at 11.6 µM | hit rate 88% among 2,300 | AID 434939; in the data active = activation above about 11%;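 also: human hepatoma DPX-2 cells expressing full-length human PXR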
Each line names hits and unclear results; the compound was inactive in the other large screens (follow-up assays come after a bar, where shown). Only some compounds are listed: those with a hit (about 3.9% of all), similar ones and a draw of the others.

CC1(C)Cc2nc3sc(C(=O)NCCCO)c(N)c3cc2CO1	none
Cc1ccc(CSCC(=O)Nc2ccccc2C(=O)O)cc1	none
O=C(Nc1cccc(Cl)c1)Nc1ccnc(-c2cccnc2)n1	AHR activator 148.3 | AHR act cf 129.2 | PXR counter 11.9
Cc1ccc(-n2nnc(-c3cc4ccccc4n3C)n2)cc1	none
O=C1c2ccccc2C(=O)N1CCc1ccccn1	AHR activator 99 | AHR act cf 100 | PXR counter 10
CSc1ccccc1OCc1cc(C(=O)NCc2cccc(C)n2)no1	none
Oc1ccc(-c2csc(Nc3ccccn3)n2)c(O)c1	AHR activator 169 | AHR act cf 103 | PXR counter 15
Cn1c(NC(=O)c2cc(-c3ccc4c(c3)OCO4)nc3ccccc23)cc(=O)n(C)c1=O	none
O=C(c1ccccc1Sc1ccc([N+](=O)[O-])cc1)N1CCCCC1	none
CCn1nnnc1SCC(=O)Nc1nc2ccccc2s1	AHR activator 86 | AHR act cf 61 | PXR counter 42
CCc1c(C)nc2cc(-c3ccc(Cl)cc3)[nH]n2c1=O	AHR activator 113 | AHR act cf 95 | PXR counter 22
O=C(CN1C(=O)NC(c2ccccc2)(c2ccccc2)C1=O)N1CCCCC1	none (no result: HIF act)
COc1cccc(C2=CC(=O)C[C@H](c3ccc4c(c3)OCO4)C2)c1OC	AHR activator 120 (no result: HIF act) | AHR act cf 109 | PXR counter 148
COc1ccc(NC(=O)c2cc3ccccc3cc2OC)cc1	AHR activator 96.5 | AHR act cf 65.7 | PXR counter 11.7
COc1ccc(Cc2nnc(NC(=O)C(C)(C)C)s2)cc1	none
N/C(=N\OC(=O)c1cc(Cl)ccc1Cl)c1ccccn1	AHR activator 122 | AHR act cf 64 | PXR counter 17
Cc1cccc(NC(=O)c2cc(=O)[nH]c3ccccc23)c1	AHR activator 89 | AHR act cf 90 | PXR counter 11
CN1C(=O)c2cccc(NC(=O)Cc3ccccc3)c2C1=O	AHR activator 156 | AHR act cf 51 | PXR counter 14
O=[N+]([O-])c1cccc(S(=O)(=O)N2CCCC2)c1	none
O=C(NC(=S)N1CCCc2ccccc21)c1ccc(Br)cc1	AHR activator 88 | AHR act cf 84 | PXR counter 20
Brc1ccc(-c2noc(CCc3ccccc3)n2)o1	none
NNc1nc(-c2ccccc2)cs1	AHR activator 80 | AHR act cf 82 | PXR counter 27
CC(=O)Nc1cccc2c1C(=O)N(c1ccc(C)cc1)C2=O	AHR activator 99 | AHR act cf 99
NNc1nc2sc3c(c2c(=O)[nH]1)CCc1ccccc1-3	AHR activator 132.7 | AHR act cf 77.8
COC(=O)c1cc(S(=O)(=O)N2CCN(c3cccc(C)c3)C(C)C2)c[nH]1 (centres undefined)	none
O=C(N/N=C/c1ccsc1)c1ccccn1	none
Cc1nn(Cc2ccccc2Cl)c2sc(C(=O)Nc3nccs3)cc12	AHR activator 102 | AHR act cf 119 | PXR counter 99
CCC(C)(C)C1CCC(=NNC(=S)Nc2ccccc2)CC1 (centres undefined)	none
CCCNCc1cc(Br)ccc1OCC(=O)NCCc1ccccc1	none (no result: HIF act)
O=C(c1ccco1)c1coc2c1cc(O)c1ccccc12	AHR activator 89 | AHR act cf 120 | PXR counter 18
COCCn1c(Cc2ccccc2)nnc1SCC(=O)Nc1ccccc1	none
COc1ccc(C)cc1NC(=O)C(OC(=O)CNC(=O)c1ccc(Oc2ccccc2)cc1)c1ccccc1 (centres undefined)	AHR activator 95 | AHR act cf 71 | PXR counter 20
O=S(=O)(NNc1ncc(C(F)(F)F)cc1Cl)c1ccc(F)cc1F	AHR activator 113.8 (no result: HIF act) | AHR act cf 103.2
Cc1cc(-c2ccc(C)c(S(=O)(=O)NCc3ccc(Br)cc3)c2)on1	none
CCC(=O)Nc1cccc(-c2csc(-c3ccccc3)n2)c1	AHR activator 105 | AHR act cf 85 | PXR counter 21
Cc1c(Cc2ccc3c(c2)OCO3)sc(NC(=O)c2cccc3ccccc23)c1C(N)=O	AHR activator 103 | AHR act cf 60 | PXR counter 58
Cc1nn(Cc2ccc(F)cc2)c2sc(C(=O)Nc3nccs3)cc12	AHR activator 96 | AHR act cf 109 | PXR counter 38
COC(=O)c1ccc(C)c(NC(=O)CCCN2C(=O)CN(C)C2=O)c1	none (no result: HIF act)
CCN1/C(=C/c2cc[n+](CCCS(=O)(=O)[O-])c3ccccc23)Sc2ccccc21	none
COC(=O)c1ccccc1NCc1cc(=O)oc2cc(O)c(O)cc12	none
COC(=O)c1cc2sc(Cl)cc2n1CC(=O)Nc1ccc(OC)c(OC)c1OC	none
Cn1ncc(C(=O)Nc2ccc(OC(F)(F)F)cc2)c1-n1cccc1	AHR activator 80 | AHR act cf 100 | PXR counter 30
Clc1ccccc1Nc1nc(-c2cccnc2)cs1	AHR activator 114 | AHR act cf 129 | PXR counter 16
CCC(=O)N1CCc2cc(S(=O)(=O)NCCC(=O)N3CCN(c4ccccc4)CC3)ccc21	none
O=C(Oc1cccc(-c2cnc3ccccc3n2)c1)c1ccco1	AHR activator 99.2 | AHR act cf inactive | PXR counter inactive
